Measured values from publication PMC12827892 (Acta Pharmaceutica Sinica. B, 2025).
Where two headings read alike, the source gives them in different places.

Columns and labels:
SARS-CoV-2 [1] = assay type: in vivo, K18-hACE2 transgenic mice; settings: ip, BID; for Weight loss in infected mice: five days; for SARS-CoV-2 viral loads in the lungs: Day 6, RT-PCR and IHC
[2] = test system: panel of over 300 wild-type human kinases; assay: KINOMEscan kinase selectivity profile; assay type: binding; settings: 1 μmol/L
SARS-CoV-2 [3] = assay type: cell-based; settings: 4 μmol/L
[4] = test system: expression levels of ACE2; assay type: cell-based; settings: mouse airway organoids
[5] = test system: phosphorylation levels of RIPK1 Ser166; assay type: cell-based; settings: mouse airway organoids
[6] = Pharmacokinetic studies in mice; assay type: in vivo, male ICR mice
How it was run: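 Test compound was formulated in 10% (v/v) dimethylacetamide and 10% (w/v) Solutol HS 15 in normal saline. It was given to male ICR mice by tail-vein iv (1 mpk) or ip (10 mpk). Plasma from centrifuged whole blood was diluted in acetonitrile with internal standard. Brain was taken into PBS/acetonitrile (1:8) with internal standard and homogenised (30 Hz, 10 min). Samples were centrifuged (4 °C, 14,000 rpm, 10 min) and analysed by LC-MS/MS.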

SARS-CoV-2 [7] = assay: SARS-CoV-2 replication in hACE2-HeLa cells; assay type: cell-based; settings: 10 μmol/L
cytokine secretion = assay type: cell-based, mouse; settings: single agent
USP14 = USP14 (Homo sapiens, UniProt P54578); assay: DUB enzymatic assay; assay type: biochemical; settings: 10 μmol/L
OTUB1 = OTUB1 (Homo sapiens, UniProt Q96FW1); assay: DUB enzymatic assay; assay type: biochemical; settings: 10 μmol/L
SARS-CoV-2 Nsp3^179−1329 = SARS-CoV-2 Nsp3^179−1329 (Severe acute respiratory syndrome coronavirus 2, UniProt P0DTD1); assay: Nsp3 DUB activity, Rho-110 cleavage assay; assay type: biochemical
USP7 = USP7 (Homo sapiens, UniProt Q93009); assay: DUB enzymatic assay; assay type: biochemical; settings: 10 μmol/L
UCHL1 = molecular target: T1, UCHL1 (Homo sapiens, UniProt P09936); assay: DUB enzymatic assay; assay type: biochemical; settings: 10 μmol/L
T1 sequence (P09936 1-223): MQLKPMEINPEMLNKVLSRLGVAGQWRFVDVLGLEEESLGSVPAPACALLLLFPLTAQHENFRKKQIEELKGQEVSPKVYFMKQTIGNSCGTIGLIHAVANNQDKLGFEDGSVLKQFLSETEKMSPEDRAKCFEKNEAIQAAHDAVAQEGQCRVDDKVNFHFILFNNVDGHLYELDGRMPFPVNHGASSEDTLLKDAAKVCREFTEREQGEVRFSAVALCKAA

USP8 = molecular target: T2, USP8 (Homo sapiens, UniProt P40818); assay: DUB enzymatic assay; assay type: biochemical; settings: 10 μmol/L
T2 sequence (P40818 1-1118): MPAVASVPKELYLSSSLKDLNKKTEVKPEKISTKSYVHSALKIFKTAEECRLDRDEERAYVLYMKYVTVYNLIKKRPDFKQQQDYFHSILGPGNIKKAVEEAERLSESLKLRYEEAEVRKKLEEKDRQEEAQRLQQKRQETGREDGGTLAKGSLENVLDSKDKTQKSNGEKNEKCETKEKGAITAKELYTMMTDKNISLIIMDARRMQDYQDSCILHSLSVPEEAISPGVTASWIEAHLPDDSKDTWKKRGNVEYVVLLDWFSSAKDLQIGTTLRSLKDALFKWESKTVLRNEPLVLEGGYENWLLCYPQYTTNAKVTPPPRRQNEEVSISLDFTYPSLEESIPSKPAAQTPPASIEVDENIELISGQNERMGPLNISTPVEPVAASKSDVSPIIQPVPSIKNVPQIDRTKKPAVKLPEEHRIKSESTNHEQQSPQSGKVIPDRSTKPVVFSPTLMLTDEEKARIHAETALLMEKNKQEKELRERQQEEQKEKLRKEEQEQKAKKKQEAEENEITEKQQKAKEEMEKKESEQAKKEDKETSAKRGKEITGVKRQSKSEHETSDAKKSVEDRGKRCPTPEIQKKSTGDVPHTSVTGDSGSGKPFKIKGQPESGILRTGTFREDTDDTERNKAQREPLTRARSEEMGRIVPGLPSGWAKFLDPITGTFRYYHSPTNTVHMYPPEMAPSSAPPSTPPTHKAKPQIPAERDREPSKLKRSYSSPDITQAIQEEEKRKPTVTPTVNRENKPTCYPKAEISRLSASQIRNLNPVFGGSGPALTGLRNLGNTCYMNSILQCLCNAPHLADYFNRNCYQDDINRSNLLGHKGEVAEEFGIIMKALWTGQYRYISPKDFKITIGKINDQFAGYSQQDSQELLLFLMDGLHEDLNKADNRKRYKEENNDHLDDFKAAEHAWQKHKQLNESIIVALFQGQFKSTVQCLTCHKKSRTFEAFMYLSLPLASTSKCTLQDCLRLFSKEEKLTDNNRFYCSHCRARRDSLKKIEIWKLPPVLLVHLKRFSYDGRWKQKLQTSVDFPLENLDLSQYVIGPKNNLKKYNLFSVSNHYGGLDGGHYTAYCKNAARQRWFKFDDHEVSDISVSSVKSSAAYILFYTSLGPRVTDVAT

OC43 = assay type: cell-based, HCoV-OC43; settings: Huh7 hepatocytes, 0.1 MOI
[8] = Stability in mouse liver microsomes; assay type: in vitro ADME; settings: compared to 2
229E = assay type: cell-based, HCoV-229E
OTULIN = OTULIN (Homo sapiens, UniProt Q96BN8); assay: DUB enzymatic assay; assay type: biochemical; settings: 10 μmol/L
Nsp3179-1329 proteins = Nsp3179-1329 proteins (Severe acute respiratory syndrome coronavirus 2, UniProt P0DTD1); parameters: species or system SARS-CoV-2; settings: incubation with compound, SEC

USP7, sequence (Q93009 whole entry, species assumed): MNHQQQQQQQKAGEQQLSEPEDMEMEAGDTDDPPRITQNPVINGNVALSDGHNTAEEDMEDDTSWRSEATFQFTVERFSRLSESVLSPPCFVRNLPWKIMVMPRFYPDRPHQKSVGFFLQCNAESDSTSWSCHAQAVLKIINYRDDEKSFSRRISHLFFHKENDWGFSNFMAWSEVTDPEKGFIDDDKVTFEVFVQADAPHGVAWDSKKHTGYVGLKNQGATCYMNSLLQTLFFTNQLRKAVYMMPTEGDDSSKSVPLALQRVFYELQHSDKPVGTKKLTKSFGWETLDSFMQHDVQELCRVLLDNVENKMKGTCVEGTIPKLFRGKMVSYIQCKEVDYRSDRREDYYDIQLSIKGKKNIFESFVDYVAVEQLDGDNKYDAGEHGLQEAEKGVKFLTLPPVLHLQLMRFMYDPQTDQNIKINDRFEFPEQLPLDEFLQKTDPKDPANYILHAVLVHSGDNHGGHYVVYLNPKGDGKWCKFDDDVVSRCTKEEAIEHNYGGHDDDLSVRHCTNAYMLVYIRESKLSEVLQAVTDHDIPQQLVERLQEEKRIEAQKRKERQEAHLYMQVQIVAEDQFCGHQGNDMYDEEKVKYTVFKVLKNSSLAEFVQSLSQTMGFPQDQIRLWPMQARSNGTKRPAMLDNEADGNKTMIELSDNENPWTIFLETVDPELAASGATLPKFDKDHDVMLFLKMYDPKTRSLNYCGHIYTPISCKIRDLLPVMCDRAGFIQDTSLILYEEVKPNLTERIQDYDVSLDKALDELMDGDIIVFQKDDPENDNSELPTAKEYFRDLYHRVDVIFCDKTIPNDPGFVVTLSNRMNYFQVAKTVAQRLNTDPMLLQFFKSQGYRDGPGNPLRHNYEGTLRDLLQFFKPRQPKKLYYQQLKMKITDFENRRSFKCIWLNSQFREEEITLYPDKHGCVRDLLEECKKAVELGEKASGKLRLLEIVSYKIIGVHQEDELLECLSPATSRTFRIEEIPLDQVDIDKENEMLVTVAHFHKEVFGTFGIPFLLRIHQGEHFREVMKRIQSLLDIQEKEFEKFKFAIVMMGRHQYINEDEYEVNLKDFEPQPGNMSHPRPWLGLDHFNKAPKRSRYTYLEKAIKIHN
OTULIN, sequence (Q96BN8 whole entry, species assumed): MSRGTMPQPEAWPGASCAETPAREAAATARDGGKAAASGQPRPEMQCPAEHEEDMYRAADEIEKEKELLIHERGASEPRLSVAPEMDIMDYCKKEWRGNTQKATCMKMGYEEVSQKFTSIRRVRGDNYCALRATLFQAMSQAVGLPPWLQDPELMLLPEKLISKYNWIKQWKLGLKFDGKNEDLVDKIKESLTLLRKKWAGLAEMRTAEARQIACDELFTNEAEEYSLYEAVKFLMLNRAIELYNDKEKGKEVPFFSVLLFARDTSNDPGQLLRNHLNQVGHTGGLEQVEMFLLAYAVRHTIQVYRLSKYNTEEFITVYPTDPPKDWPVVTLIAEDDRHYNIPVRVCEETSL
OTUB1, sequence (Q96FW1 whole entry, species assumed): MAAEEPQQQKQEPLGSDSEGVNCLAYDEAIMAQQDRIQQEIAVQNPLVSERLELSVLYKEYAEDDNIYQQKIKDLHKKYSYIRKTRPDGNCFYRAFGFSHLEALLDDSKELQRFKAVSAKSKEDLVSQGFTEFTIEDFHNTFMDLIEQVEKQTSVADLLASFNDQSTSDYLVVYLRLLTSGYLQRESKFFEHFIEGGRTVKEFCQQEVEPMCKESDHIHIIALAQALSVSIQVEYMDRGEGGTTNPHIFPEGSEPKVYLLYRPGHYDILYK
USP14, sequence (P54578 whole entry, species assumed): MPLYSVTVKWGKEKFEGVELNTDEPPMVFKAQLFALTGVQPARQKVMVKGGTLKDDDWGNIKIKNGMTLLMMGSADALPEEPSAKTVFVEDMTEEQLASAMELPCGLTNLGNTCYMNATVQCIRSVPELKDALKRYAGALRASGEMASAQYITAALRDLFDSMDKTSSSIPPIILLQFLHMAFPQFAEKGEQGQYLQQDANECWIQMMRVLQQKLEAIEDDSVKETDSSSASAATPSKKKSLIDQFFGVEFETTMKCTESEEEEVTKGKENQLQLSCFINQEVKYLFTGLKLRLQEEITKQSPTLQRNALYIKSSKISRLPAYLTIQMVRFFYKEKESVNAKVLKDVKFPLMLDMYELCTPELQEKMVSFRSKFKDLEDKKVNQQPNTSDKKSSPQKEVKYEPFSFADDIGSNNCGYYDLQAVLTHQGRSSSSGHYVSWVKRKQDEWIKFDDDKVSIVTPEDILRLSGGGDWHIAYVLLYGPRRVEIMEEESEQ

SMILES: [2H]c1c([2H])c([C@]2([2H])CCCN2C(=O)C(C)(C)Oc2ccc3cn[nH]c3c2)c([2H])c([2H])c1C([2H])([2H])[2H] [QY1892, (S)-2-((1H-Indazol-6-yl)oxy)-2-methyl-1-(2-(4-(methyl-d3)phenyl-2,3,5,6-d4)pyrrolidin-1-yl-2-d)propan-1-one]
- Weight loss in infected mice (SARS-CoV-2 [1]; 5 mpk): significantly slowed the weight loss
- SARS-CoV-2 viral loads in the lungs (SARS-CoV-2 [1]; 5 mpk): effectively reduced viral loads in the lungs
- Kinase selectivity across the kinome [2]: no significant off-target activity observed across the kinome
- Viral replication in mouse airway organoids (SARS-CoV-2 [3]): effectively suppressed the viral replication
- Expression levels of ACE2 [4]: significantly reduced
- Phosphorylation levels of RIPK1 Ser166 following viral infection [5]: significantly reduced
- Brain distribution post-administration [6]: significant brain distribution
- Effects against SARS-CoV-2 in ACE2-HeLa cells (SARS-CoV-2 [7]): neither QY1892 nor DNL758 exhibited detectable effects
- Cytokine secretion from the organoids upon viral infection (cytokine secretion): significantly more effective than SHY1643

SMILES: CN1C(=O)[C@@H](NC(=O)c2nnc(Cc3ccccc3)[nH]2)COc2cccnc21 [DNL758, reference compound]
- Effects against SARS-CoV-2 in ACE2-HeLa cells (SARS-CoV-2 [7]): neither QY1892 nor DNL758 exhibited detectable effects

SMILES: C[C@H](c1cccc2ccccc12)N1CCC(C(=O)NCc2cccc(-c3cn(Cc4nnc5c(F)cccn45)nn3)c2)CC1 [SHY1643, (R)-N-(3-(1-((8-Fluoro-[1,2,4]triazolo[4,3-a]pyridin-3-yl)methyl)-1H-1,2,3-triazol-4-yl)benzyl)-1-(1-(naphthalen-1-yl)ethyl)piperidine-4-carboxamide]
- Weight loss in infected mice (SARS-CoV-2 [1]; 10 mpk): significantly slowed the weight loss
- SARS-CoV-2 viral loads in the lungs (SARS-CoV-2 [1]; 10 mpk): effectively reduced viral loads in the lungs
- Inhibitory effect on USP14 (USP14): no significant inhibitory effects
- Inhibitory effect on OTUB1 (OTUB1): no significant inhibitory effects
- IC50 (SARS-CoV-2 Nsp3^179−1329): 28 nM
- Inhibitory effect on USP7 (USP7): no significant inhibitory effects
- Inhibitory effect on UCHL1 (UCHL1): no significant inhibitory effects
- Expression levels of ACE2 [4]: did not affect
- Inhibitory effect on USP8 (USP8): no significant inhibitory effects
- Phosphorylation levels of RIPK1 Ser166 following viral infection [5]: did not affect
- Antiviral activity against OC43 (OC43): robust antiviral activity
- Metabolic stability in mouse microsomes [8]: markedly improved metabolic stability compared to 2
- Antiviral activity against 229E (229E): robust antiviral activity
- Inhibitory effect on OTULIN (OTULIN): no significant inhibitory effects
- Dimerization of Nsp3 protein (Nsp3179-1329 proteins): could induce dimerization of Nsp3 protein
